In the RNAGym collection of RNA variant scans (doi:10.1126/science.aae0568):
Fewer inactive variants are shown than the library holds.

B1: tRNA (parent)
chain: GUUCCGUUGGCGUAAUGGUAACGCGUCUCCCUCCUAAGGAGAAGACUGCGGGUUCGAGUCCCGUACGGAACG

Variants of: B1
Assay: yeast fitness relative to wild type (ratio to wild type); higher = fitter; tRNA-Arg(CCU), competitive growth, 37 C, YPD
How it was run: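 Amplicons of the tRNA-Arg(CCU) gene were sequenced, 100-nucleotide paired-end, from the start population and from each end population of a pooled yeast competition. The competition, in six parallel replicates, lasted 24 hours in YPD at 37°C. Fitness relative to wild type was calculated from changes in genotype frequencies. Genotypes had to have ≥ 100 starting reads, and estimates < 0.5 were set to 0.5.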
Variant GUUCCGUUGGCGUAAUGGAAAUGCGUCUCCCUCCUAAGGAGAAGACUGCGGGUUCAAGUCCCGUACGGAACG [U19A C22U G56A] has a yeast fitness of 0.547.
For GUUCCGUUGGCGUAAUGGAAAUGCGUCUCCCUCCUAAGGAGAAGACUGCGGGUUCGAGUCCCCUACGGAACG [U19A C22U G63C], the yeast fitness was ≤ 0.5.
For GUUCCGUUGGCGUAAUGGAAAUGCGUCUCCCCCCUAAGGAGAAGAUUGCGGGUUCGAGUCCCGUACGGAACG [U19A C22U U32C C46U], the yeast fitness was ≤ 0.5.
With GUUCCGUUGGCGUAAUGGAAACGAGUCUCGCUCUUAAGGAGAAGACUGCGACUUCGAGUCCCGUAUGGAACG [U19A C24A C30G C34U G51A G52C C66U] the yeast fitness was ≤ 0.5.
In the case of GUUCCGUUGGCGUAAUGGAAACGAGUCUCCCUCCUAAGGAGAAGACUCCGGGUUCGAGUCCCGUACGGAACG [U19A C24A G48C], the yeast fitness is reported as ≤ 0.5.
For GUUCCGUUGGCGUAAUGGAAACGAGUCUCCCCCCUUAGGAGAAGACUGCGGGUUCGAGUCCCGUAGGGAACG [U19A C24A U32C A36U C66G], the yeast fitness was ≤ 0.5.
Variant GUUCCGUUGGCGUAAUGGAAACGGGUGUCCGUCGUACGGAGAAGACUGCGGGUUCGGGUCGCGUACGGAACG [U19A C24G C27G C31G C34G A37C A57G C61G] has a yeast fitness of 0.576.
With GUUCCGUUGGCGUAAUGGAAACGGGUUUCACUCCUAAGGAGAAGACUGCGGCUUCGAGUCCCGUACGGAACG [U19A C24G C27U C30A G52C] the yeast fitness was 0.571.
For GUUCCGUUGGCGUAAUGGAAACGGGUUUCACUCCUAAGGAGAAGACUGCGGCUUCAAGUCCCGUACGGAACG [U19A C24G C27U C30A G52C G56A], the yeast fitness was ≤ 0.5.
For GUUCCGUUGGCGUAAUGGAAACGGGUCUCCCUGGUAAGGAGAAGACUGCGGGUUCGGGUCCCGUACGGAACG [U19A C24G C33G C34G A57G], the yeast fitness was 0.579.
In the case of GUUCCGUUGGCGUAAUGGAAACGGGUCUCCCUGGUAAGGAGAAGACUGCGAGUUCGAGUCCCGUACGGAACG [U19A C24G C33G C34G G51A], the yeast fitness is reported as 0.531.
In the case of GUUCCGUUGGCGUAAUGGAAACGGGUCUCCCUCCUAAGGAGAAGACUGCGGCUUCGAGUCCCGGACGGAACG [U19A C24G G52C U64G], the yeast fitness is reported as 0.535.
With GUUCCGUUGGCGUAAUGGAAACGUGUCUCCCUUCUAAGGAGAAGACUGUGGGUUCGAGUCCCGUACGGAACG [U19A C24U C33U C49U] the yeast fitness was ≤ 0.5.
In the case of GUUCCGUUGGCGUAAUGGAAACGUCUCUCCCUCCUAAGGAGAAGACUGUGGGUUCGAGUCCCGUACGGAACG [U19A C24U G25C C49U], the yeast fitness is reported as ≤ 0.5.
With GUUCCGUUGGCGUAAUGGAAACGUGUCUCCCUCCUAAAGAGAAGACUGCGGGUCCGAGUCCCGUACGGCACG [U19A C24U G38A U54C A69C] the yeast fitness was ≤ 0.5.
Work on GUUCCGUUGGCGUAAUGGAAACGUGUCUCCCUCCUAAAGAGAAGACUGCGGGUCCGAGUCCCGUAAGGAACG [U19A C24U G38A U54C C66A] yielded a yeast fitness of 0.511.
Work on GUUCCGUUGGCGUAAUGGAAACGUGUCUCCCUCCUAAGGAGAAGACUGCGGGUUCGAGUCCCGCACGGAACG [U19A C24U U64C] yielded a yeast fitness of 0.689.
For GUUCCGUUGGCGUAAUGGAAACGCGUAUCCCUCCUAAGGAGAAGACUGCGGGUUCGAGUCCCGUACGGAACG [U19A C27A], the yeast fitness was 0.775.
In the case of GUUCCGUUGGCGUAAUGGAAACGCGUAUCCCUCCUAAGGAGAAGACUGCGGCUUCGAGUCCCGUACGGAACG [U19A C27A G52C], the yeast fitness is reported as ≤ 0.5.
In the case of GUUCCGUUGGCGUAAUGGAAACGCGUGUCCCUCCUAAGGAGAAGACUGCGGGUUCGAGUCCCGUACGGAACG [U19A C27G], the yeast fitness is reported as 0.581.
For GUUCCGUUGGCGUAAUGGAAACGCGUGUCCCUCCUAAGGGGAAGACUGCGGGUUCGAGUCCCGUACGGAACG [U19A C27G A40G], the yeast fitness was ≤ 0.5.
With GUUCCGUUGGCGUAAUGGAAACGCGUGUCCUUCCUAAGGAGAAGACUGCGGGUUCGAGUCCCGUACGGAGCG [U19A C27G C31U A70G] the yeast fitness was ≤ 0.5.
For GUUCCGUUGGCGUAAUGGAAACGCGUGUCCUUCCUAAGGAGAAGACUGCGGGUUCGAGUCCUGUACGGAACG [U19A C27G C31U C62U], the yeast fitness was ≤ 0.5.
For GUUCCGUUGGCGUAAUGGAAACGCGUUUCCCUCCUAAGGAGUAGGCUGCGGGUUCGAGUCCCGAACGGAACG [U19A C27U A42U A45G U64A], the yeast fitness was ≤ 0.5.
GUUCCGUUGGCGUAAUGGAAACGCGUUUCCCUCCUAAGGAGAAGCCUGCGGGUUCGAGUCCCAUACGGAACG [U19A C27U A45C G63A] gave a yeast fitness of 0.729.
Work on GUUCCGUUGGCGUAAUGGAAACGCGUUUUCCUCCUAAGGAGAAGACUGCGGGUUCGAGUCCCGUACGGAACG [U19A C27U C29U] yielded a yeast fitness of 0.697.
GUUCCGUUGGCGUAAUGGAAACGCGUUUCCCUCCUAAGGAGAAGACUGUGGGUUUGAGUCCCGUACGGAACG [U19A C27U C49U C55U] showed a yeast fitness of 0.525.
For GUUCCGUUGGCGUAAUGGAAACGCGUUUCCCUCCUAAGGAGAAGACUGCGGGUUCGAGUCCCGUAUGGAACG [U19A C27U C66U], the yeast fitness was 0.786.
For GUUCCGUUGGCGUAAUGGAAACGCGUUUCCCUCCUAAGGAGAACACUCCGGGUUCGAGUCCCGUACGGAACG [U19A C27U G44C G48C], the yeast fitness was ≤ 0.5.
In the case of GUUCCGUUGGCGUAAUGGAAACGCGUUUCCCUCCUAAGGAGAACACUCCGGGUUCGAGUCCCGUAUGGAACG [U19A C27U G44C G48C C66U], the yeast fitness is reported as ≤ 0.5.
In the case of GUUCCGUUGGCGUAAUGGAAACGCGUUCCCCUCCUAAGGAGAAGACUGCGGGUUUGAGUCCCGUACGGAACG [U19A C27U U28C C55U], the yeast fitness is reported as ≤ 0.5.
GUUCCGUUGGCGUAAUGGAAACGCGUUUCCCUCCUAAGGAGAAGACUGCGGGUUCGAGACCCGUCCUGAACG [U19A C27U U59A A65C G67U] showed a yeast fitness of 0.575.
For GUUCCGUUGGCGUAAUGGAAACGCGUCUACCUCCUAAGGAGAAGACUGCGGGUUCGAGUCCCGUACGGAACG [U19A C29A], the yeast fitness was 0.712.
For GUUCCGUUGGCGUAAUGGAAACGCGUCUACCUCCUAAGGAGAAGACUGCGGGUUCGAGUCCCGUACAGAACG [U19A C29A G67A], the yeast fitness was ≤ 0.5.
For GUUCCGUUGGCGUAAUGGAAACGCGUCUACCACCUAAGGAGAAGACUGCGGGUCGGAGUGCCGUACGGAACG [U19A C29A U32A U54C C55G C60G], the yeast fitness was ≤ 0.5.
GUUCCGUUGGCGUAAUGGAAACGCGUCUGCCUCCUAAGGAGAAGACUGCGGGUUCGAGUCCCGUACGGAACG [U19A C29G] showed a yeast fitness of 0.685.
For GUUCCGUUGGCGUAAUGGAAACGCGUCUGCCUCCUAAGGAGCAGAAUGGGGGUUCGAGUCCCGUACGGAACG [U19A C29G A42C C46A C49G], the yeast fitness was ≤ 0.5.
